Reference: ChEMBL document CHEMBL2434924, “Nonpeptidic angiotensin II AT₁ receptor antagonists derived from 6-substituted aminocarbonyl and acylamino benzimidazoles” (Eur J Med Chem, 2013)

How the values were obtained:
[1] = biological target: T1, Type-1 angiotensin II receptor (Homo sapiens, UniProt P30556); test: Displacement of [125I]-Sar1Ile8-angiotensin 2 from angiotensin 2 AT1 receptor (unknown origin) after 180 mins by gamma counting analysis
T1 sequence (P30556 whole entry): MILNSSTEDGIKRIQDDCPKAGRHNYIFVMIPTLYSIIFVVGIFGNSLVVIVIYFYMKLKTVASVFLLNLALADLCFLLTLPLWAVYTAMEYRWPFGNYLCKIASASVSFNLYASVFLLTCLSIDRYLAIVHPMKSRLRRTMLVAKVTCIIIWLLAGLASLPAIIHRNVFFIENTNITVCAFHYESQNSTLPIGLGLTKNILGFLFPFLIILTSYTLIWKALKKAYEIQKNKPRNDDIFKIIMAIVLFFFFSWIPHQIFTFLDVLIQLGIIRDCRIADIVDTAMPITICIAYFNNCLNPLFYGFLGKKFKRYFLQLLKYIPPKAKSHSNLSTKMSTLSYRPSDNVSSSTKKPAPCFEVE

[2] = biological target: T2, Type-2 angiotensin II receptor (Homo sapiens, UniProt P50052); test: Displacement of [125I]-Sar1Ile8-angiotensin 2 from angiotensin 2 AT2 receptor (unknown origin) after 180 mins by gamma counting analysis
T2 sequence (P50052 whole entry): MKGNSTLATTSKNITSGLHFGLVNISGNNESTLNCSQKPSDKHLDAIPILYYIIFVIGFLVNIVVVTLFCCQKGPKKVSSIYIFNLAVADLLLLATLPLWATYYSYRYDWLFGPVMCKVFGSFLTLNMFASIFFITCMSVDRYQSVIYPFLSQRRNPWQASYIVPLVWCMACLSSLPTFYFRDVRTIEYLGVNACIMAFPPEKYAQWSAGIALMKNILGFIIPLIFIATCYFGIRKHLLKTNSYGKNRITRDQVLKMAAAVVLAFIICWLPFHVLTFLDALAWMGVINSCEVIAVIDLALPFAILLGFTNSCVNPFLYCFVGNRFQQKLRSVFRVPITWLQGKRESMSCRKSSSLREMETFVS

[3] = Antagonist activity at angiotensin 2 receptor in Japanese white rabbit thoracic aorta assessed as inhibition of angiotensin 2-induced contraction after 60 mins by Schild plot analysis; type: tissue-based, Oryctolagus cuniculus
In short: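 Helical aortic strips (3-4 mm wide, 15-20 mm long) in 10-mL baths of bicarbonate salt solution (CaCl2·2H2O 2.5, NaHCO3 25, glucose 11.1), 37 °C, 95% O2/5% CO2, isometric tension. 1 h equilibration with 15-min washes; 67 mM KCl sets maximal contraction; 30 min washout; antagonist or vehicle for 60 min, then cumulative Ang II curves, one per strip. Response as % of KCl maximum; pA2 from Schild plot.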

Rattus norvegicus = test: Antihypertensive activity in SHR rat assessed as decrease in blood pressure at 10 mg/kg, po by tail plethysmography; type: functional
In short: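 Male SHR, 19-21 weeks old, n = 6 per group, with a vehicle group (water, 10 mL/kg). Single oral dose of 10 mg/kg. Blood pressure and heart rate measured by tail plethysmography in unanesthetized rats after a warming period.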

[4] = biological target: T3, Type-1 angiotensin II receptor (Homo sapiens) (UniProt P30556); test: Ratio of losartan IC50 to compound IC50 for angiotensin 2 AT1 receptor (unknown origin)
T3 sequence (whole entry): T1 sequence (P30556 whole entry)

SMILES	IC50 [1]	IC50 [2]	Ratio IC50 [4]	pA2 [3]	Activity (Rattus norvegicus)
CCCC(=O)Nc1cc(C)c2nc(CCC)n(Cc3ccc(-c4ccccc4C(=O)O)cc3)c2c1	0.3 nM	53 nM	–	–	–
CCCc1nc2c(C)cc(C(=O)N3CCCCC3)cc2n1Cc1ccc(-c2ccccc2C(=O)O)cc1	20 nM	42 nM	–	–	–
CCCc1nc2c(C)cc(NC(=O)OC)cc2n1Cc1ccc(-c2ccccc2C(=O)O)cc1	0.7 nM	4370 nM	–	8.15	–
CCCc1nc2c(C)cc(C(=O)NCCCN3CCOCC3)cc2n1Cc1ccc(-c2ccccc2C(=O)O)cc1	10 nM	718 nM	–	–	–
CCCc1nc2c(C)cc(NC(C)=O)cc2n1Cc1ccc(-c2ccccc2C(=O)O)cc1	1430 nM	–	–	–	–
CCCc1nc2c(C)cc(C(=O)NCCN3CCOCC3)cc2n1Cc1ccc(-c2ccccc2C(=O)O)cc1	11 nM	> 10000 nM	–	8.2	–
CCCc1nc2c(C)cc(C(=O)N3CCOCC3)cc2n1Cc1ccc(-c2ccccc2C(=O)O)cc1	1010 nM	–	–	–	–
CCCc1nc2c(C)cc(NC(=O)CC)cc2n1Cc1ccc(-c2ccccc2C(=O)O)cc1	0.4 nM	78 nM	–	–	–
CCCc1nc2c(C)cc(NC(=O)c3ccc(C)cc3)cc2n1Cc1ccc(-c2ccccc2C(=O)O)cc1	4.9 nM	> 10000 nM	–	8.25	–
CCCCc1nc(Cl)c(CO)n1Cc1ccc(-c2ccccc2-c2nnn[nH]2)cc1 [LOSARTAN]	–	–	–	7.92	–

The next lines start with results.

IC50 [1]	IC50 [2]	Ratio IC50 [4]	SMILES	pA2 [3]	Activity (Rattus norvegicus)
3 nM	> 10000 nM	10	CCCc1nc2c(C)cc(C(=O)NCCc3ccccc3)cc2n1Cc1ccc(-c2ccccc2C(=O)O)cc1	8.51	>30 mmHg
0.1 nM	149 nM	10	CCCc1nc2c(C)cc(NC(=O)CCc3ccccc3)cc2n1Cc1ccc(-c2ccccc2C(=O)O)cc1	8.43	>30 mmHg
3.9 nM	6 nM	–	CCCc1nc2c(C)cc(NC(=O)c3ccccc3)cc2n1Cc1ccc(-c2ccccc2C(=O)O)cc1	–	–
1340 nM	–	–	CCCNC(=O)c1cc(C)c2nc(CCC)n(Cc3ccc(-c4ccccc4C(=O)O)cc3)c2c1	–	–
1.2 nM	77 nM	–	CCCc1nc2c(C)cc(NC(=O)Cc3ccccc3)cc2n1Cc1ccc(-c2ccccc2C(=O)O)cc1	8.21	–
13 nM	164 nM	–	CCCCNC(=O)c1cc(C)c2nc(CCC)n(Cc3ccc(-c4ccccc4C(=O)O)cc3)c2c1	–	–
115 nM	–	–	CCCc1nc2c(C)cc(C(=O)NCCCc3ccccc3)cc2n1Cc1ccc(-c2ccccc2C(=O)O)cc1	–	–
39 nM	61 nM	–	CCCc1nc2c(C)cc(C(=O)Nc3ccc(C)cc3)cc2n1Cc1ccc(-c2ccccc2C(=O)O)cc1	–	–
